# In ChEMBL document CHEMBL4138085, “Design, synthesis and antimicrobial evaluation of novel benzimidazole-incorporated sulfonamide analogues” (Eur J Med Chem, 2017):
# Tests used:
# [1] = test system: Staphylococcus aureus; assay: Antibacterial activity against Staphylococcus aureus ATCC 25923 after 24 hrs by NCCLS two fold broth microdilution method; type: functional; settings: ATCC 25923, 24 h
# Outline: (§1)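 Two-fold serial broth microdilution in 96-well plates following NCCLS. Compounds were dissolved in DMSO as stocks, then diluted in Mueller–Hinton broth to final concentrations of 0.5–512 µg/mL. Plates were inoculated and incubated at 37 °C for 24 h, with growth read visually and spectrophotometrically. MIC was taken as the lowest concentration giving complete growth inhibition. Run in triplicate, with a DMSO-plus-inoculum solvent control.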
# [2] = test system: Staphylococcus aureus; assay: Antibacterial activity against methicillin-resistant Staphylococcus aureus N315 after 24 hrs by NCCLS two fold broth microdilution method; type: functional; settings: N315, 24 h
# Outline: (§2)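 Two-fold serial broth microdilution per NCCLS. Chloromycin and norfloxacin as reference drugs; DMSO with inoculum, no drug, as solvent control. Incubation 37 °C for 24 h. Growth read visually and spectrophotometrically. MIC is the lowest concentration completely inhibiting growth; triplicate.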
# [3] = test system: Bacillus subtilis; assay: Antibacterial activity against Bacillus subtilis ATCC 21216 after 24 hrs by NCCLS two fold broth microdilution method; type: functional; settings: ATCC 21216, 24 h; outline: as §1
# [4] = test system: Micrococcus luteus; assay: Antibacterial activity against Micrococcus luteus ATCC 4698 after 24 hrs by NCCLS two fold broth microdilution method; type: functional; settings: NCTC 2665, 24 h; outline: as §1
# [5] = test system: Bacillus; assay: Antibacterial activity against Bacillus proteus ATCC 13315 after 24 hrs by NCCLS two fold broth microdilution method; type: functional; settings: ATCC 13315, 24 h; outline: as §1
# [6] = test system: Escherichia coli; assay: Antibacterial activity against Escherichia coli ATCC 8099 after 24 hrs by NCCLS two fold broth microdilution method; type: functional; settings: ATCC 8099, 24 h
# Outline: as §1, with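 “NCCLS.” for “NCCLS. Compounds were dissolved in DMSO as stocks, then diluted in Mueller–Hinton broth to final concentrations of 0.5–512 µg/mL.”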
# [7] = test system: Pseudomonas aeruginosa; assay: Antibacterial activity against Pseudomonas aeruginosa ATCC 27853 after 24 hrs by NCCLS two fold broth microdilution method; type: functional; settings: ATCC 27853, 24 h
# Outline: as §1, with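 “NCCLS.” for “NCCLS. Compounds were dissolved in DMSO as stocks, then diluted in Mueller–Hinton broth to final concentrations of 0.5–512 µg/mL.”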
# [8] = test system: Salmonella typhi; assay: Antibacterial activity against Bacillus typhi after 24 hrs by NCCLS two fold broth microdilution method; type: functional, Salmonella enterica subsp. enterica serovar Typhi; settings: Salmonella enterica
# Outline: as §2, with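 “NCCLS. DMSO stocks diluted in Mueller–Hinton broth to 512, 256, 128, 64, 32, 16, 8, 4, 2, 1, 0.5 µg/mL.” for “NCCLS.”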
# [9] = test system: Candida albicans; assay: Antifungal activity against Candida albicans ATCC 76615 after 24 hrs by NCCLS two fold broth microdilution method; type: functional; settings: ATCC 76615, 24 h
# Outline: (§3)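 Two-fold serial microdilution following NCCLS. A spore suspension in sterile distilled water was prepared from one-day-old cultures grown on Sabouraud agar and adjusted to a final 1–5 × 10^3 spores/mL. DMSO stocks were diluted in RPMI 1640 to eleven concentrations (0.5–512 µg/mL), inoculated and held at 35 °C for 24 h. Growth was read visually and spectrophotometrically, MIC was the lowest concentration with complete inhibition, and runs were in triplicate.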
# [10] = test system: Pichia norvegensis; assay: Antifungal activity against Candida mycoderma after 24 hrs by NCCLS two fold broth microdilution method; type: functional
# [11] = test system: Cyberlindnera jadinii; assay: Antifungal activity against Candida utilis after 24 hrs by NCCLS two fold broth microdilution method; type: functional; settings: Williopsis jadinii; outline: as §3
# [12] = test system: Saccharomyces cerevisiae; assay: Antifungal activity against Saccharomyces cerevisiae after 24 hrs by NCCLS two fold broth microdilution method; type: functional; outline: as §3
# [13] = test system: Aspergillus flavus; assay: Antifungal activity against Aspergillus flavus after 24 hrs by NCCLS two fold broth microdilution method; type: functional; outline: as §3
SMILES,MIC [1],MIC [2],MIC [3],MIC [4],MIC [5],MIC [6],MIC [7],MIC [8],MIC [9],MIC [10],MIC [11],MIC [12],MIC [13]
CCCCCCCCCCCCCCCCCCn1c(CS(=O)(=O)c2ccc(NC(C)=O)cc2)nc2ccccc21,128 µg/mL,512 µg/mL,512 µg/mL,512 µg/mL,512 µg/mL,512 µg/mL,512 µg/mL,512 µg/mL,512 µg/mL,512 µg/mL,512 µg/mL,512 µg/mL,512 µg/mL
Nc1ccc(S(=O)(=O)Cc2nc3ccccc3n2Cc2ccc(Cl)c(Cl)c2)cc1,512 µg/mL,128 µg/mL,512 µg/mL,256 µg/mL,512 µg/mL,512 µg/mL,512 µg/mL,64 µg/mL,64 µg/mL,512 µg/mL,256 µg/mL,256 µg/mL,512 µg/mL
CCCCCCCCn1c(CS(=O)(=O)c2ccc(N)cc2)nc2ccccc21,512 µg/mL,512 µg/mL,512 µg/mL,512 µg/mL,512 µg/mL,512 µg/mL,512 µg/mL,512 µg/mL,64 µg/mL,256 µg/mL,512 µg/mL,512 µg/mL,512 µg/mL
CCCCCCCCCCCCn1c(CS(=O)(=O)c2ccc(N)cc2)nc2ccccc21,512 µg/mL,512 µg/mL,512 µg/mL,256 µg/mL,512 µg/mL,512 µg/mL,512 µg/mL,512 µg/mL,512 µg/mL,512 µg/mL,512 µg/mL,256 µg/mL,512 µg/mL
CCCCCn1c(CS(=O)(=O)c2ccc(N)cc2)nc2ccccc21,512 µg/mL,512 µg/mL,512 µg/mL,256 µg/mL,512 µg/mL,512 µg/mL,512 µg/mL,512 µg/mL,512 µg/mL,512 µg/mL,512 µg/mL,128 µg/mL,256 µg/mL
CC(=O)Nc1ccc(S(=O)(=O)Cc2nc3ccccc3n2Cc2ccccc2F)cc1,512 µg/mL,128 µg/mL,64 µg/mL,32 µg/mL,128 µg/mL,256 µg/mL,128 µg/mL,64 µg/mL,256 µg/mL,512 µg/mL,32 µg/mL,512 µg/mL,64 µg/mL
CCCCCCn1c(CS(=O)(=O)c2ccc(N)cc2)nc2ccccc21,128 µg/mL,512 µg/mL,512 µg/mL,512 µg/mL,256 µg/mL,512 µg/mL,128 µg/mL,512 µg/mL,512 µg/mL,512 µg/mL,512 µg/mL,512 µg/mL,512 µg/mL
Nc1ccc(S(=O)(=O)Cc2nc3ccccc3n2CCCCCn2c3ccccc3c3ccccc32)cc1,512 µg/mL,128 µg/mL,32 µg/mL,512 µg/mL,512 µg/mL,64 µg/mL,512 µg/mL,64 µg/mL,512 µg/mL,16 µg/mL,512 µg/mL,64 µg/mL,128 µg/mL
Nc1ccc(S(=O)(=O)Cc2nc3ccccc3n2Cc2ccccc2Cl)cc1,16 µg/mL,32 µg/mL,16 µg/mL,64 µg/mL,256 µg/mL,128 µg/mL,16 µg/mL,16 µg/mL,16 µg/mL,512 µg/mL,512 µg/mL,512 µg/mL,32 µg/mL
CCn1c(CS(=O)(=O)c2ccc(NC(C)=O)cc2)nc2ccccc21,128 µg/mL,128 µg/mL,32 µg/mL,128 µg/mL,64 µg/mL,256 µg/mL,32 µg/mL,64 µg/mL,64 µg/mL,256 µg/mL,64 µg/mL,512 µg/mL,64 µg/mL
CCn1cc(C(=O)O)c(=O)c2cc(F)c(N3CCNCC3)cc21 [NORFLOXACIN],8 µg/mL,1 µg/mL,2 µg/mL,1 µg/mL,4 µg/mL,1 µg/mL,1 µg/mL,1 µg/mL,–,–,–,–,–
